In ChEMBL document CHEMBL3112499, “Identification of potent CNS-penetrant thiazolidinones as novel CGRP receptor antagonists” (Bioorg Med Chem Lett, 2014):

How the values were obtained:
[1] = molecular target: T1, Calcitonin gene-related peptide type 1 receptor (Homo sapiens, UniProt O60894+Q16602); test: Displacement of [125I]CGRP from CGRP receptor in human SK-N-MC cell membranes preincubated for 30 mins followed by radioligand addition measured after 2 hrs by liquid scintillation counting
[2] = molecular target: T1, Calcitonin gene-related peptide type 1 receptor; test: Antagonist activity at CGRP receptor in human SK-N-MC cells assessed as inhibition of CGRP-stimulated cAMP production preincubated for 30 mins followed by CGRP addition measured after 3 hrs by beta-lactamase reporter gene-based FRET assay; assay type: functional, cell-based
In short: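 SK-N-MC cells (endogenous CGRP receptor) transduced with retroviral cAMP-responsive-promoter β-lactamase reporter; 30,000 cells/well grown overnight in MEM+10% FBS, 37 °C, 5% CO2. Medium swapped to MEM+1% FBS with compound, 30 min pre-incubation; CGRP added (final 200 pM), 3 h at 37 °C. CCF4/AM FRET substrate added, 2 h at room temperature, fluorescence read; n ≥ 3.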

Rattus norvegicus [3] = test: Cmax in rat at 30 mg/kg, po; assay type: ADME, organism-based; parameters: dose 30 mg/kg, route oral; conditions: in vivo
In short: (§1)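 Rats dosed at 30 mg/kg in 10% TPGS suspension; mean of n = 3.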

Rattus norvegicus [4] = test: Oral bioavailability in rat at 30 mg/kg; assay type: ADME, organism-based; conditions: in vivo; in short: as §1
Rattus norvegicus [5] = test: AUC in rat at 30 mg/kg, po; assay type: ADME, organism-based, Plasma; parameters: dose 30 mg/kg, route oral; conditions: in vivo; in short: as §1
[6] = Ratio of drug level in brain to plasma in rat administered as iv bolus measured after 0.25 to 1 hr post dosing; assay type: ADME, organism-based; conditions: brain and plasma, read-out: BPR
In short: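 Rats given an iv bolus; brain and plasma levels taken at 0.25 or 1 h post-dose to give the brain/plasma ratio; mean of n = 3.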

Rattus norvegicus [7] = test: Oral bioavailability in rat at 10 mg/kg; assay type: ADME, organism-based; conditions: in vivo
In short: (§2)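 Rats dosed orally at 10 mg/kg, in suspension vehicle or in 40% PEG400/10% TPGS/water depending on compound; mean of n = 3.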

Rattus norvegicus [8] = test: AUC in rat at 10 mg/kg, po; assay type: ADME, organism-based, Plasma; parameters: dose 10 mg/kg, route oral; conditions: in vivo; in short: as §2
Rattus norvegicus [9] = test: Cmax in rat at 10 mg/kg, po; assay type: ADME, organism-based; parameters: dose 10 mg/kg, route oral; conditions: in vivo; in short: as §2
[10] = Oral bioavailability in rat; assay type: ADME, organism-based; conditions: in vivo
Rattus norvegicus [11] = test: Cmax in po dosed rat; assay type: ADME, organism-based; parameters: route oral; conditions: in vivo
[12] = Clearance in iv dosed rat; assay type: ADME, organism-based; conditions: in vivo
Rattus norvegicus [13] = test: AUC in po dosed rat; assay type: ADME, organism-based, Plasma; conditions: in vivo

T1 sequence (Q16602 whole entry, one chain of several): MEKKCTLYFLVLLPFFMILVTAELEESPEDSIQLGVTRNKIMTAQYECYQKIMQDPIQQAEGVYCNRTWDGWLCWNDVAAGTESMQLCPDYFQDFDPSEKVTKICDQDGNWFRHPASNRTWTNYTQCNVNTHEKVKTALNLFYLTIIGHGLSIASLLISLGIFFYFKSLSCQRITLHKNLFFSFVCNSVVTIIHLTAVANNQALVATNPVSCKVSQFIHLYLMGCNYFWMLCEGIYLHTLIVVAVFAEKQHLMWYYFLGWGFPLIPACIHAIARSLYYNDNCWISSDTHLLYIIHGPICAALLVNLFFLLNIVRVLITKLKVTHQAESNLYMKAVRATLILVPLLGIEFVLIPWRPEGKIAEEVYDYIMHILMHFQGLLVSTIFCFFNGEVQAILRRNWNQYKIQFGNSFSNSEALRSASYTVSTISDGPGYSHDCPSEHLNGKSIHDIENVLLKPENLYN

## O=C(CC1SC(c2ccccc2)N(C2CC2)C1=O)N1CCC(N2Cc3ccccc3NC2=O)CC1 (configuration not stated)
[1]
  Ki: 865 nM
[2]
  IC50: 5150 nM

## O=C(CC1SC(c2ccccc2)N(CC2CC2)C1=O)N1CCC(N2Cc3ccccc3NC2=O)CC1 (configuration not stated)
[1]
  Ki: 45 nM
[2]
  IC50: 840 nM

## CCCCN1C(=O)C(CC(=O)N2CCC(N3Cc4ccccc4NC3=O)CC2)SC1c1ccccc1 (configuration not stated)
[1]
  Ki: 64 nM
[2]
  IC50: 320 nM

## CC(C)CN1C(=O)C(CC(=O)N2CCC(N3Cc4ccccc4NC3=O)CC2)SC1c1ccccc1 (configuration not stated)
[1]
  Ki: 32 nM
[2]
  IC50: 370 nM

## CC(C)(C)N1C(=O)C(CC(=O)N2CCC(N3Cc4ccccc4NC3=O)CC2)SC1c1ccccc1 (configuration not stated)
[1]
  Ki: 1880 nM
[2]
  IC50: 7600 nM

## O=C(CC1SC(c2ccccc2)N(CC(F)(F)F)C1=O)N1CCC(N2Cc3ccccc3NC2=O)CC1 (configuration not stated)
[1]
  Ki: 763 nM
[2]
  IC50: 4540 nM

## COCCN1C(=O)C(CC(=O)N2CCC(N3Cc4ccccc4NC3=O)CC2)SC1c1ccccc1 (configuration not stated)
[1]
  Ki: 124 nM
[2]
  IC50: 1220 nM

## CCN(CC)CCN1C(=O)C(CC(=O)N2CCC(N3Cc4ccccc4NC3=O)CC2)SC1c1ccccc1 (configuration not stated)
[1]
  Ki: 303 nM
[2]
  IC50: 4880 nM

## CC(c1ccccc1)N1C(=O)C(CC(=O)N2CCC(N3Cc4ccccc4NC3=O)CC2)SC1c1ccccc1 (configuration not stated)
[1]
  Ki: 297 nM
[2]
  IC50: 940 nM

## O=C(CC1SC(c2ccccc2)N(C2CCCCC2)C1=O)N1CCC(N2Cc3ccccc3NC2=O)CC1 (configuration not stated)
[1]
  Ki: 88 nM
[2]
  IC50: 710 nM

## O=C(CC1SC(c2ccccc2)N(CC2CCCO2)C1=O)N1CCC(N2Cc3ccccc3NC2=O)CC1 (configuration not stated)
[1]
  Ki: 68 nM
[2]
  IC50: 520 nM

## CC(C)(C)CN1C(=O)C(CC(=O)N2CCC(N3Cc4ccccc4NC3=O)CC2)SC1c1ccccc1 (configuration not stated)
[1]
  Ki: 9 nM
[2]
  IC50: 250 nM

## O=C(CC1SC(c2ccccc2)N(c2ccccc2)C1=O)N1CCC(N2Cc3ccccc3NC2=O)CC1 (configuration not stated)
[1]
  Ki: 806 nM
[2]
  IC50: 2940 nM

## O=C(CC1SC(c2ccccc2)N(Cc2ccc(F)cc2)C1=O)N1CCC(N2Cc3ccccc3NC2=O)CC1 (configuration not stated)
[1]
  Ki: 56 nM
[2]
  IC50: 750 nM

## O=C(CC1SC(c2ccccc2)N(Cc2cccnc2)C1=O)N1CCC(N2Cc3ccccc3NC2=O)CC1 (configuration not stated)
[1]
  Ki: 260 nM
[2]
  IC50: 800 nM

## O=C(CC1SC(c2ccccc2)N(CCc2ccccn2)C1=O)N1CCC(N2Cc3ccccc3NC2=O)CC1 (configuration not stated)
[1]
  Ki: 202 nM
[2]
  IC50: 1370 nM

## CC(C)(C)CCN1C(=O)C(CC(=O)N2CCC(N3Cc4ccccc4NC3=O)CC2)SC1c1ccccc1F (configuration not stated)
[1]
  Ki: 54 nM
[2]
  IC50: 180 nM

## CC(C)(C)CCN1C(=O)C(CC(=O)N2CCC(N3Cc4ccccc4NC3=O)CC2)SC1c1cccc(F)c1F (configuration not stated)
[1]
  Ki: 118 nM
[2]
  IC50: 210 nM

## CC(C)(C)CCN1C(=O)C(CC(=O)N2CCC(N3Cc4ccccc4NC3=O)CC2)SC1c1ccc(F)cc1F (configuration not stated)
[1]
  Ki: 30 nM
[2]
  IC50: 190 nM

## CC(C)(C)CCN1C(=O)C(CC(=O)N2CCC(N3Cc4ccccc4NC3=O)CC2)SC1c1c(F)cccc1F (configuration not stated)
[1]
  Ki: 59 nM
[2]
  IC50: 170 nM

## CC(C)(C)CCN1C(=O)C(CC(=O)N2CCC(N3Cc4ccccc4NC3=O)CC2)SC1c1ccccc1N1CCNCC1 (configuration not stated)
[1]
  Ki: 2 nM
[2]
  IC50: 60 nM

## CC(C)(C)CCN1C(=O)C(CC(=O)N2CCC(N3Cc4ccccc4NC3=O)CC2)SC1c1ccccc1N1CCOCC1 (configuration not stated)
[1]
  Ki: 52 nM
[2]
  IC50: 160 nM

## CN1CCN(c2ccccc2C2SC(CC(=O)N3CCC(N4Cc5ccccc5NC4=O)CC3)C(=O)N2CCC(C)(C)C)CC1 (configuration not stated)
Rattus norvegicus [3]
  Cmax: 260 ng/mL
Rattus norvegicus [4]
  F: 53%
Rattus norvegicus [5]
  AUC: 1600 ng·h/mL

## CC(C)(C)CCN1C(=O)C(CC(=O)N2CCC(N3Cc4ccccc4NC3=O)CC2)SC1c1ccccc1N1CCC(O)CC1 (configuration not stated)
[1]
  Ki: 18 nM
[2]
  IC50: 44 nM

## CC(C)(C)CCN1C(=O)C(CC(=O)N2CCC(N3Cc4ccccc4NC3=O)CC2)SC1c1ccccc1-n1ccnc1 (configuration not stated)
[1]
  Ki: 7 nM
[2]
  IC50: 86 nM

## CC(C)(C)CCN1C(=O)C(CC(=O)N2CCC(N3Cc4ccccc4NC3=O)CC2)SC1c1ccccc1-n1cccn1 (configuration not stated)
[1]
  Ki: 40 nM
[2]
  IC50: 62 nM

## CC(C)(C)CCN1C(=O)C(CC(=O)N2CCC(N3Cc4ccccc4NC3=O)CC2)SC1c1ccccc1-c1cccnc1 (configuration not stated)
[1]
  Ki: 22 nM
[2]
  IC50: 88 nM

## CC(C)(C)CCN1C(=O)C(CC(=O)N2CCC(N3Cc4ccccc4NC3=O)CC2)SC1c1ccccc1-c1ccncc1 (configuration not stated)
[1]
  Ki: 20 nM
[2]
  IC50: 99 nM

## CCCCN1CCN(c2ccccc2C2SC(CC(=O)N3CCC(N4Cc5ccccc5NC4=O)CC3)C(=O)N2CCC(C)(C)C)CC1 (configuration not stated)
[1]
  Ki: 3 nM
[2]
  IC50: 44 nM

## CC(C)(C)CCN1C(=O)C(CC(=O)N2CCC(N3Cc4ccccc4NC3=O)CC2)SC1c1ccccc1N1CCN(CCO)CC1 (configuration not stated)
[1]
  Ki: 8 nM
[2]
  IC50: 36 nM

## CN1CCN(c2ccccc2C2SC(CC(=O)N3CCC(N4CCc5ccccc5NC4=O)CC3)C(=O)N2CCC(C)(C)C)CC1 (configuration not stated)
[1]
  Ki: 2 nM
[2]
  IC50: 19 nM

## CC(C)(C)CCN1C(=O)C(CC(=O)N2CCC(N3CCc4ccccc4NC3=O)CC2)SC1c1ccccc1N1CCNCC1 (configuration not stated)
[1]
  Ki: 1 nM
[2]
  IC50: 33 nM

## CN1CCN(c2c(F)cccc2C2SC(CC(=O)N3CCC(N4CCc5ccccc5NC4=O)CC3)C(=O)N2CCC(C)(C)C)CC1 (configuration not stated)
[1]
  Ki: 0.5 nM
[2]
  IC50: 3 nM

## CN1CCN(c2cc(F)ccc2C2SC(CC(=O)N3CCC(N4CCc5ccccc5NC4=O)CC3)C(=O)N2CCC(C)(C)C)CC1 (configuration not stated)
[1]
  Ki: 14 nM
[2]
  IC50: 84 nM

## CN1CCN(c2ccc(F)cc2C2SC(CC(=O)N3CCC(N4CCc5ccccc5NC4=O)CC3)C(=O)N2CCC(C)(C)C)CC1 (configuration not stated)
[1]
  Ki: 14 nM
[2]
  IC50: 72 nM

## CN1CCN(c2cccc(F)c2C2SC(CC(=O)N3CCC(N4CCc5ccccc5NC4=O)CC3)C(=O)N2CCC(C)(C)C)CC1 (configuration not stated)
[1]
  Ki: 1 nM
[2]
  IC50: 65 nM

## CCN1CCN(c2c(F)cccc2C2SC(CC(=O)N3CCC(N4CCc5ccccc5NC4=O)CC3)C(=O)N2CCC(C)(C)C)CC1 (configuration not stated)
[1]
  Ki: 0.07 nM
[2]
  IC50: 2 nM

## CC(C)N1CCN(c2c(F)cccc2C2SC(CC(=O)N3CCC(N4CCc5ccccc5NC4=O)CC3)C(=O)N2CCC(C)(C)C)CC1 (configuration not stated)
[6]
  Kp: 1.51
[1]
  Ki: 0.02 nM
Rattus norvegicus [7]
  F: 32%
[2]
  IC50: 1 nM
Rattus norvegicus [8]
  AUC: 650 ng·h/mL
Rattus norvegicus [9]
  Cmax: 120 ng/mL

## CC(C)(C)CCN1C(=O)[C@H](CC(=O)N2CCC(N3CCc4ccccc4NC3=O)CC2)S[C@@H]1c1cccc(F)c1N1CCN(C(C)(C)C)CC1
[6]
  Kp: 0.53
Rattus norvegicus [7]
  F: 13%
Rattus norvegicus [8]
  AUC: 530 ng·h/mL
Rattus norvegicus [9]
  Cmax: 410 ng/mL

## CC(C)CCN(Cc1cc(Br)c(O)c(Br)c1)C(=O)CCC(=O)N1CCC(N2Cc3ccccc3NC2=O)CC1
[1]
  Ki: 282 nM
[2]
  IC50: 740 nM

## CN1C(=O)C(CC(=O)N2CCC(N3Cc4ccccc4NC3=O)CC2)SC1c1ccccc1 (configuration not stated)
[1]
  Ki: 203 nM
[2]
  IC50: 4470 nM

## CC(C)N1C(=O)C(CC(=O)N2CCC(N3Cc4ccccc4NC3=O)CC2)SC1c1ccccc1 (configuration not stated)
[1]
  Ki: 115 nM
[2]
  IC50: 1500 nM

## CC(C)CCN1C(=O)C(CC(=O)N2CCC(N3Cc4ccccc4NC3=O)CC2)SC1c1ccccc1 (racemic)
[1]
  Ki: 32 nM
[2]
  IC50: 370 nM

## NCCCC[C@H](NC(=O)[C@@H](Cc1cc(Br)c(O)c(Br)c1)NC(=O)N1CCC(N2Cc3ccccc3NC2=O)CC1)C(=O)N1CCN(c2ccncc2)CC1 [OLCEGEPANT]
[6]
  Kp: < 0.03
[10]
  bioavailability: < 1%
Rattus norvegicus [11]
  Cmax: 870 ng/mL
[12]
  clearance: 65 mL/min/kg
Rattus norvegicus [13]
  AUC: 260 ng·h/mL

## O=C(N[C@@H]1CC[C@@H](c2cccc(F)c2F)CN(CC(F)(F)F)C1=O)N1CCC(n2c(=O)[nH]c3ncccc32)CC1 [TELCAGEPANT]
[6]
  Kp: 0.03
Rattus norvegicus [7]
  F: 45%
Rattus norvegicus [8]
  AUC: 3320 ng·h/mL
Rattus norvegicus [9]
  Cmax: 550 ng/mL
